These results are taken from ChEMBL document CHEMBL1629498, “The synthesis of phenylalanine-derived C5-substituted rhodanines and their activity against selected methicillin-resistant Staphylococcus aureus (MRSA) strains” (2010).

Converted amounts (≈) assume the structure as drawn.

Common to all, as to assay type: functional
The subject of assay [1] is Staphylococcus aureus. The assay is described as follows: Antibacterial activity against methicillin resistant Staphylococcus aureus ATCC BAA-39 by microdilution method. An outline of the steps: (§1)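 Broth microdilution MIC in cation-adjusted Mueller Hinton II broth. Compounds were made up at 2 mg/mL (starting solution) in DMF plus broth, with DMF ≤0.5% of media, then serially diluted in broth. Inoculum was a 0.5 McFarland suspension, 0.2 mL diluted into 40 mL broth and added to wells. Drug-free controls were included. MIC was the well with no turbidity versus controls; each strain was tested at least in triplicate.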
A general note: In broth dilution the organism is exposed to a series of concentrations in liquid medium.

The test system of assay [2] is Staphylococcus aureus. The assay is described as follows: Antibacterial activity against methicillin resistant Staphylococcus aureus ATCC 700698 by microdilution method. In a few lines:
as §1

Assay [3] deals with Staphylococcus aureus. The assay is described as follows: Antibacterial activity against methicillin resistant Staphylococcus aureus ATCC 700787 by microdilution method. In a few lines: as §1
In assay [4] the test system is Staphylococcus aureus. The assay is described as follows: Antibacterial activity against methicillin resistant Staphylococcus aureus ATCC 34404 by microdilution method. In a few lines:
as §1

For assay [5], the system named is Staphylococcus aureus. The assay is described as follows: Antibacterial activity against methicillin resistant Staphylococcus aureus ATCC BAA-1680 by microdilution method. An outline of the steps: as §1

As a reminder, the MIC is the least concentration at which growth counts as inhibited. High values mean a need for much substance, low ones inhibition by little substance. Regarding `O=C(O)CN1C(=O)/C(=C/c2ccc(Cl)c(Cl)c2)SC1=S`, the MIC in the assay on Staphylococcus aureus [1], against Staphylococcus aureus [2], in the assay with Staphylococcus aureus [3], against Staphylococcus aureus [4] and in the assay on Staphylococcus aureus [5] was 125 µg/mL (≈ 359 µM) each time.
As for `O=C(O)CN1C(=O)/C(=C/c2cccc(Oc3ccccc3)c2)SC1=S`, the MIC in the assay on Staphylococcus aureus [1], in the assay on Staphylococcus aureus [2], with Staphylococcus aureus [3], with Staphylococcus aureus [4] and with Staphylococcus aureus [5] was 31.2 µg/mL (≈ 84.1 µM) in each case.
Turning to `CCCC(C(=O)O)N1C(=O)/C(=C/c2ccc(Cl)cc2Cl)SC1=S` (stereo not given), the MIC in the assay on Staphylococcus aureus [1], in the assay with Staphylococcus aureus [2], in the assay with Staphylococcus aureus [3], with Staphylococcus aureus [4] and with Staphylococcus aureus [5] was 15.6 µg/mL (≈ 40 µM) each time.
For `CC(C)CC(C(=O)O)N1C(=O)/C(=C/c2ccc(Cl)cc2Cl)SC1=S` (stereo not given), the MIC against Staphylococcus aureus [1], against Staphylococcus aureus [2], against Staphylococcus aureus [3], in the assay on Staphylococcus aureus [4] and against Staphylococcus aureus [5] was 15.6 µg/mL (≈ 38.6 µM) in each case.
Regarding `CC(C(=O)O)N1C(=O)/C(=C/c2ccc(Cl)cc2Cl)SC1=S` (stereo not given), the MIC with Staphylococcus aureus [1], in the assay with Staphylococcus aureus [2] and with Staphylococcus aureus [3] was 125 µg/mL (≈ 345 µM) throughout.
In the case of `O=C(O)C(Cc1ccccc1)N1C(=O)/C(=C/c2ccc(Cl)cc2Cl)SC1=S` (stereo not given), the MIC with Staphylococcus aureus [1], in the assay with Staphylococcus aureus [2], with Staphylococcus aureus [3], in the assay on Staphylococcus aureus [4] and in the assay on Staphylococcus aureus [5] was 15.6 µg/mL (≈ 35.6 µM) in each case.
As for `CC(C)C(C(=O)O)N1C(=O)/C(=C/c2ccc(Cl)cc2Cl)SC1=S` (stereo not given), the MIC in the assay on Staphylococcus aureus [1], against Staphylococcus aureus [2], in the assay on Staphylococcus aureus [3], in the assay with Staphylococcus aureus [4] and in the assay on Staphylococcus aureus [5] was 15.6 µg/mL (≈ 40 µM) throughout.
As to `O=C(O)CN1C(=O)/C(=C/c2ccccc2[N+](=O)[O-])SC1=S`, the MIC in the assay on Staphylococcus aureus [1], with Staphylococcus aureus [2], against Staphylococcus aureus [3], in the assay with Staphylococcus aureus [4] and in the assay with Staphylococcus aureus [5] was 62.5 µg/mL (≈ 193 µM) throughout.
For the compound `O=C(O)CN1C(=O)/C(=C/c2ccc([N+](=O)[O-])cc2)SC1=S`, the MIC in the assay on Staphylococcus aureus [1], against Staphylococcus aureus [2], in the assay on Staphylococcus aureus [3], with Staphylococcus aureus [4] and in the assay on Staphylococcus aureus [5] was 250 µg/mL (≈ 771 µM) throughout.
For the compound `CC(C)C(C(=O)O)N1C(=O)/C(=C/c2cccc3ccccc23)SC1=S` (stereo not given), the MIC against Staphylococcus aureus [1], with Staphylococcus aureus [2], in the assay on Staphylococcus aureus [3], with Staphylococcus aureus [4] and with Staphylococcus aureus [5] was 62.5 µg/mL (≈ 168 µM) each time.
Regarding `CC(C)C(C(=O)O)N1C(=O)/C(=C/c2ccc(F)cc2)SC1=S` (stereo not given), the MIC in the assay on Staphylococcus aureus [1], in the assay on Staphylococcus aureus [2] and in the assay with Staphylococcus aureus [3] was 62.5 µg/mL (≈ 184 µM) each time.
Take `CC(C)C(C(=O)O)N1C(=O)/C(=C/c2ccccc2Cl)SC1=S` (stereo not given): the MIC with Staphylococcus aureus [1], against Staphylococcus aureus [2] and in the assay on Staphylococcus aureus [3] was 62.5 µg/mL (≈ 176 µM) throughout.
Regarding `O=C(O)CN1C(=O)/C(=C/C=C/c2ccccc2)SC1=S`, the MIC in the assay on Staphylococcus aureus [1], against Staphylococcus aureus [2], in the assay on Staphylococcus aureus [3], with Staphylococcus aureus [4] and against Staphylococcus aureus [5] was 250 µg/mL (≈ 819 µM) each time.
`CCSCC(C(=O)O)N1C(=O)/C(=C/c2ccc(Cl)cc2Cl)SC1=S` (stereo not given): the MIC in the assay on Staphylococcus aureus [1], in the assay on Staphylococcus aureus [2], in the assay on Staphylococcus aureus [3], against Staphylococcus aureus [4] and in the assay with Staphylococcus aureus [5] was 31.2 µg/mL (≈ 74 µM) in each case.
On to `COc1ccc(/C=C2\SC(=S)N(CC(=O)O)C2=O)cc1`, for which the MIC against Staphylococcus aureus [1] was 250 µg/mL (≈ 808 µM); in the assay on Staphylococcus aureus [2], 250 µg/mL (≈ 808 µM); against Staphylococcus aureus [3] it was 250 µg/mL (≈ 808 µM); in the assay on Staphylococcus aureus [4], 200 µg/mL (≈ 646 µM); with Staphylococcus aureus [5], 250 µg/mL (≈ 808 µM).
Consider `O=C(O)CN1C(=O)/C(=C/c2ccnc3ccccc23)SC1=S`, for which the MIC against Staphylococcus aureus [1] stood at 500 µg/mL (≈ 1510 µM); with Staphylococcus aureus [2], 500 µg/mL (≈ 1510 µM); in the assay on Staphylococcus aureus [3], 250 µg/mL (≈ 757 µM); in the assay on Staphylococcus aureus [4] it was 200 µg/mL (≈ 605 µM); in the assay with Staphylococcus aureus [5], 250 µg/mL (≈ 757 µM).
As for `O=C(O)CN1C(=O)/C(=C/C2CCCCC2)SC1=S`, the MIC in the assay on Staphylococcus aureus [1], against Staphylococcus aureus [2], against Staphylococcus aureus [3], with Staphylococcus aureus [4] and against Staphylococcus aureus [5] was 31.2 µg/mL (≈ 109 µM) throughout.
As for `O=C(O)C(Cc1ccccc1)N1C(=O)/C(=C/c2ccccc2[N+](=O)[O-])SC1=S` (stereo not given), the MIC in the assay on Staphylococcus aureus [1] was 62.5 µg/mL (≈ 151 µM); against Staphylococcus aureus [2], 62.5 µg/mL (≈ 151 µM); in the assay with Staphylococcus aureus [3], 125 µg/mL (≈ 302 µM); in the assay on Staphylococcus aureus [4] it was 125 µg/mL (≈ 302 µM); in the assay on Staphylococcus aureus [5] it was 62.5 µg/mL (≈ 151 µM).
Turning to `O=C(O)C(Cc1ccccc1)N1C(=O)/C(=C/c2cccc(Oc3ccccc3)c2)SC1=S` (stereo not given), the MIC worked out at 3.9 µg/mL (≈ 8.45 µM) in the assay on Staphylococcus aureus [1]; 3.9 µg/mL (≈ 8.45 µM) in the assay with Staphylococcus aureus [2]; 3.9 µg/mL (≈ 8.45 µM) against Staphylococcus aureus [3]; 1.95 µg/mL (≈ 4.22 µM) in the assay on Staphylococcus aureus [4]; 1.95 µg/mL (≈ 4.22 µM) against Staphylococcus aureus [5].
Take `O=C(O)c1cn(C2CC2)c2cc(N3CCNCC3)c(F)cc2c1=O` [CIPROFLOXACIN]: inhibition of growth against Staphylococcus aureus [3] (MIC) required 62.5 µg/mL (≈ 189 µM).
With `CC1(C)S[C@@H]2[C@H](NC(=O)Cc3ccccc3)C(=O)N2[C@H]1C(=O)O` [PENICILLIN G], the MIC in the assay with Staphylococcus aureus [1] stood at 31.2 µg/mL (≈ 93.5 µM); in the assay with Staphylococcus aureus [2], 15.6 µg/mL (≈ 46.7 µM); with Staphylococcus aureus [3], 31.2 µg/mL (≈ 93.5 µM); against Staphylococcus aureus [4], 31.2 µg/mL (≈ 93.5 µM); in the assay with Staphylococcus aureus [5], 62.5 µg/mL (≈ 187 µM).
Regarding `CN[C@H](CC(C)C)C(=O)N[C@H]1C(=O)N[C@@H](CC(N)=O)C(=O)N[C@H]2C(=O)N[C@H]3C(=O)N[C@H](C(=O)N[C@H](C(=O)O)c4cc(O)cc(O)c4-c4cc3ccc4O)[C@H](O)c3ccc(c(Cl)c3)Oc3cc2cc(c3O[C@@H]2O[C@H](CO)[C@@H](O)[C@H](O)[C@H]2O[C@H]2C[C@](C)(N)[C@H](O)[C@H](C)O2)Oc2ccc(cc2Cl)[C@H]1O` [VANCOMYCIN], the MIC in the assay on Staphylococcus aureus [1] was ≤ 0.97 µg/mL; against Staphylococcus aureus [2], ≤ 0.97 µg/mL; in the assay on Staphylococcus aureus [3], 1.95 µg/mL (≈ 1.35 µM); against Staphylococcus aureus [4], ≤ 0.97 µg/mL; against Staphylococcus aureus [5], ≤ 0.97 µg/mL.
